Test results taken from paper PMC4806784 (Investigational new drugs, 2015).

Columns and labels:
[1] = test system: phospho-Aurora B (pAurB) and phospho-histone H3 (pHH3); assay: Immunohistochemistry of hair follicles and skin biopsies; assay type: in vivo, human; conditions: Panel 1 (MT), pre- and post-dose hair follicles and skin biopsies
Summary of the method: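 Plucked scalp hair follicles (from at least 15 hair shafts) and skin punch biopsies were taken pre-dose and on Cycle 1 Day 2, 4 (±1) h after the third oral BID Q12hr dose. Only Panel 1 monotherapy patients were sampled. Phospho-Aurora B and phospho-histone H3 were assessed by immunohistochemistry as change from baseline.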

[2] = test system: advanced and/or refractory solid tumors; assay: Tumor response; assay type: in vivo, human
AK-A = conditions: adenosine triphosphate-competitive inhibitor; cited from earlier work
Safety and tolerability = assay type: in vivo
[3] = Panel 2: (N = 17) MK-5108 CT with docetaxel
[4] = Crossover from Panel 1 to Panel 2 (n = 4)

With O=C(O)[C@]1(Cc2cccc(Nc3nccs3)n2)CC[C@@H](Oc2cccc(Cl)c2F)CC1 [MK-5108] the “change from baseline in pHH3 and pAurB (IHC)” value [1] was “no clear dose-related increases”, the Partial Response ([2]; MK-5108 225 Q12hr (450 mg/day) CT, 1 patient) was 5.9% and the stable disease ([2]; MK-5108 CT, 7 patients) was 41.2%. The Progressive Disease ([2]; MK-5108 MT, 8 patients) was 44.4%, the stable disease ([2]; MK-5108 MT, 9 patients) was 50% and the “best response: stable disease (patients/evaluable)” value ([2]; Panel 1 (MT)) was 9/17. The “median duration of stable disease” value ([2]; Panel 1 (MT)) was 88 days, the “Partial Response” value ([2]; Panel 1: (N = 18) MK-5108 MT) was 0 (0.0) n (%) and the “Progressive Disease” value ([2]; Panel 1: (N = 18) MK-5108 MT) was 8 (44.4) n (%). For the same molecule, the “Tumor response category: Discontinued due to AE” value ([2]; Panel 1: (N = 18) MK-5108 MT) was 1 (5.6) n (%), the “stable disease” value ([2]; Panel 1: (N = 18) MK-5108 MT) was 9 (50.0) n (%) and the “best response: SD (patients/evaluable)” value ([2]; Panel2 (CT)) was 7/16. For the same molecule, the “median duration of stable disease” value ([2]; Panel2 (CT)) was 48 days, the “best response: PR (patients/evaluable)” value ([2]; Panel2 (CT), 450 mg/day) was 1/16 and the “Partial Response” value [2, 3] was 1 (5.9) n (%). For the same molecule, the “Progressive Disease” value [2, 3] was 8 (47.1) n (%), the “Tumor response category: Discontinued due to AE” value [2, 3] was 1 (5.9) n (%) and the “stable disease” value [2, 3] was 7 (41.2) n (%). The complete responses ([2]; either of the treatment panels) was “no complete responses”, the IC50 (AK-A) was 0.064 nM and the “Drug-related AEs by SOC: Blood and lymphatic system disorders” value (Safety and tolerability; Crossover (N = 4)) was 2 (50.0) n (%). The “Drug-related AEs by SOC: Gastrointestinal disorders” value (Safety and tolerability; Crossover (N = 4)) was 1 (25.0) n (%), the “Drug-related AEs by SOC: General disorders and administration site conditions” value (Safety and tolerability; Crossover (N = 4)) was 2 (50.0) n (%) and the “Drug-related AEs by SOC: Infections and infestations” value (Safety and tolerability; Crossover (N = 4)) was 0 (0.0) n (%). For the same molecule, the “Drug-related AEs by SOC: Investigations” value (Safety and tolerability; Crossover (N = 4)) was 1 (25.0) n (%), the “Drug-related AEs by SOC: Metabolism and nutrition disorders” value (Safety and tolerability; Crossover (N = 4)) was 2 (50.0) n (%) and the “Drug-related AEs by SOC: Musculoskeletal and connective tissue disorders” value (Safety and tolerability; Crossover (N = 4)) was 1 (25.0) n (%). The “Drug-related AEs by SOC: Nervous system disorders” value (Safety and tolerability; Crossover (N = 4)) was 1 (25.0) n (%), the “Drug-related AEs by SOC: Respiratory, thoracic and mediastinal disorders” value (Safety and tolerability; Crossover (N = 4)) was 1 (25.0) n (%) and the “Drug-related AEs by SOC: Skin and subcutaneous tissue disorders” value (Safety and tolerability; Crossover (N = 4)) was 1 (25.0) n (%). For the same molecule, the “Drug-related AEs by SOC: Vascular disorders” value (Safety and tolerability; Crossover (N = 4)) was 0 (0.0) n (%), the “Patients with drug-related AEs, highest grade: Grade 1” value (Safety and tolerability; Crossover (N = 4)) was 1 (25.0) n (%) and the “Patients with drug-related AEs, highest grade: Grade 2” value (Safety and tolerability; Crossover (N = 4)) was 0 (0.0) n (%). The “Patients with drug-related AEs, highest grade: Grade 3” value (Safety and tolerability; Crossover (N = 4)) was 1 (25.0) n (%), the “Patients with drug-related AEs, highest grade: Grade 4” value (Safety and tolerability; Crossover (N = 4)) was 1 (25.0) n (%) and the “Patients with no drug-related AEs” value (Safety and tolerability; Crossover (N = 4)) was 1 (25.0) n (%). The “Patients with one or more drug-related AEs” value (Safety and tolerability; Crossover (N = 4)) was 3 (75.0) n (%), the Death (Safety and tolerability; [4]) was 0 n (%) and the “Discontinued treatment due to a drug-related AE” value (Safety and tolerability; [4]) was 0 n (%). For the same molecule, the “Discontinued treatment due to a drug-related SAE” value (Safety and tolerability; [4]) was 0 n (%), the “Discontinued treatment due to an SAE” value (Safety and tolerability; [4]) was 0 n (%) and the “Discontinued treatment due to any AE” value (Safety and tolerability; [4]) was 0 n (%). The “Patients with any AE” value (Safety and tolerability; [4]) was 4 (100.0) n (%), the “Patients with drug-related AE” value (Safety and tolerability; [4]) was 3 (75.0) n (%) and the “Patients with no AE” value (Safety and tolerability; [4]) was 0 n. The “Patients with serious AE” value (Safety and tolerability; [4]) was 0 n (%), the “Patients with serious drug-related AE” value (Safety and tolerability; [4]) was 0 n (%) and the MTD (Safety and tolerability; MK-5108 MT, doses up to 1800 mg Q12hr) was “not established”. For the same molecule, the tolerability (Safety and tolerability; MT, doses up to 1800 mg Q12hr (3600 mg/day)) was “generally well tolerated”, the “patients experiencing a DLT” value (Safety and tolerability; Panel 1 (MT)) was “no patients” and the “patients with a Grade 3 or 4 drug-related AE” value (Safety and tolerability; Panel 1 (MT)) was “No patients”. The “AEs (all grades and doses) by SOC: General disorders and administration site conditions” value (Safety and tolerability; Panel 1 (MT), 11/14) was 78.6%, the “AEs (all grades and doses) by SOC: Gastrointestinal disorders” value (Safety and tolerability; Panel 1 (MT), 12/14) was 85.7% and the “Drug-related AEs by SOC: Blood and lymphatic system disorders” value (Safety and tolerability; Panel 1: MK-5108 MT (N = 14)) was 4 (28.6) n (%). The “Drug-related AEs by SOC: Gastrointestinal disorders” value (Safety and tolerability; Panel 1: MK-5108 MT (N = 14)) was 7 (50.0) n (%), the “Drug-related AEs by SOC: General disorders and administration site conditions” value (Safety and tolerability; Panel 1: MK-5108 MT (N = 14)) was 7 (50.0) n (%) and the “Drug-related AEs by SOC: Infections and infestations” value (Safety and tolerability; Panel 1: MK-5108 MT (N = 14)) was 0 (0.0) n (%). The “Drug-related AEs by SOC: Investigations” value (Safety and tolerability; Panel 1: MK-5108 MT (N = 14)) was 2 (14.3) n (%), the “Drug-related AEs by SOC: Metabolism and nutrition disorders” value (Safety and tolerability; Panel 1: MK-5108 MT (N = 14)) was 2 (14.3) n (%) and the “Drug-related AEs by SOC: Musculoskeletal and connective tissue disorders” value (Safety and tolerability; Panel 1: MK-5108 MT (N = 14)) was 1 (7.1) n (%). The “Drug-related AEs by SOC: Nervous system disorders” value (Safety and tolerability; Panel 1: MK-5108 MT (N = 14)) was 3 (21.4) n (%), the “Drug-related AEs by SOC: Respiratory, thoracic and mediastinal disorders” value (Safety and tolerability; Panel 1: MK-5108 MT (N = 14)) was 1 (7.1) n (%) and the “Drug-related AEs by SOC: Skin and subcutaneous tissue disorders” value (Safety and tolerability; Panel 1: MK-5108 MT (N = 14)) was 1 (7.1) n (%). The “Drug-related AEs by SOC: Vascular disorders” value (Safety and tolerability; Panel 1: MK-5108 MT (N = 14)) was 0 (0.0) n (%), the “Patients with drug-related AEs, highest grade: Grade 1” value (Safety and tolerability; Panel 1: MK-5108 MT (N = 14)) was 3 (21.4) n (%) and the “Patients with drug-related AEs, highest grade: Grade 2” value (Safety and tolerability; Panel 1: MK-5108 MT (N = 14)) was 5 (35.7) n (%). The “Patients with drug-related AEs, highest grade: Grade 3” value (Safety and tolerability; Panel 1: MK-5108 MT (N = 14)) was 0 (0.0) n (%) and the “Patients with drug-related AEs, highest grade: Grade 4” value (Safety and tolerability; Panel 1: MK-5108 MT (N = 14)) was 0 (0.0) n (%).
